Data on 31 compounds can be found in PubChem BioAssay.

Experiment [1] can be described thus: thallium flux activation in parental CHO cells, counter-screen for KCNQ1 potentiator project (AID 493006;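 active = duplicate-averaged activation above buffer control mean plus 5 SD of those controls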;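 for activation: fluorescence ratio of max minus min over baseline after K+ and Tl+ depolarization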). The following applies: parental CHO-K1 cells, FluxOR thallium flux, at 10 µM; stronger effect = higher value. The procedure, abridged:
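Material: parental CHO-K1 cells, FluxOR dye-loaded; Also added: Potassium/thallium depolarization pulse; Schedule: overnight 37 °C plating, 90 min dye, 20 min dark compound; Signal: kinetic FluxOR fluorescence, 10 s baseline, 110 s after stimulus.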
(Counterscreens check selectivity or assay interference.)

Experiment [2] has as its target Potassium voltage-gated channel subfamily KQT member 1 (Homo sapiens) (UniProt P51787). Briefly: KCNQ1 potassium channel potentiators, confirmation, FluxOR thallium flux, CHO cells, duplicates (AID 493007).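 For outcome: cells depolarized by a potassium plus thallium sulfate stimulus after compound.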 As to conditions: KCNQ1 cell line, FluxOR thallium flux fluorescence, at 10 µM; stronger effect = higher value, % of reference activator effect, buffer zero. The procedure, abridged: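 System: KCNQ1-expressing CHO cell line; technique: kinetic thallium influx fluorescence with FluxOR dye, 10 s baseline, 110 s post-stimulus; timing: dye 90 min then compound 20 min, both at room temperature; controls: buffer-only wells as 0% and R-L3 activator as 100%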

Experiment [3] has as its target Potassium voltage-gated channel subfamily KQT member 2 (Rattus norvegicus) (UniProt O88943). Briefly: rat KCNQ2 channel potentiation, selectivity assay for KCNQ1 potentiator project, KCNQ2-CHO-K1 cells (AID 493009;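 active = mean duplicate potentiation above the buffer control mean plus 5 SD of buffer wells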;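 note: assay conditions were tuned for KCNQ1 rather than KCNQ2 modulators; signal is max minus min fluorescence divided by baseline after thallium stimulus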). As to conditions: FluxOR thallium flux fluorescence, at 10 µM; stronger effect = higher value, scaled: buffer 0, activator control 100.
Experiment [4] addresses Potassium voltage-gated channel subfamily KQT member 1 (Homo sapiens) (UniProt P51787). Briefly: KCNQ1 channel current potentiators, confirmation, orthogonal assay for KCNQ1 potentiator project, IonWorks patch clamp, KCNQ1-CHO cells (AID 493184;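 active = current rise at least 3 SD above the untreated control mean in each of two repeat wells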). The following applies: automated patch clamp current, at 10 µM; stronger effect = higher value. The procedure, abridged: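 Test system: KCNQ1-expressing CHO cells. Medium: pH 7.4 external bath. Probe or stimulus: voltage step from -90 mV holding to +40 mV, 2,000 ms. Compound: 10 µM final, single point. Detection: automated perforated-patch electrophysiology. Read-out: percent current increase versus pre-compound level. Repeats: two replicates.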
In general terms: Patch clamp records ionic current or voltage across a cell membrane.

The source made the active and inactive calls.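 Rule for the calls, unless noted: active = potentiation averaged over duplicate wells exceeding buffer-only control mean by more than 3 SD; inactive = the rest.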

Sequence of Potassium voltage-gated channel subfamily KQT member 2 (Rattus norvegicus) (O88943 whole entry, looked up): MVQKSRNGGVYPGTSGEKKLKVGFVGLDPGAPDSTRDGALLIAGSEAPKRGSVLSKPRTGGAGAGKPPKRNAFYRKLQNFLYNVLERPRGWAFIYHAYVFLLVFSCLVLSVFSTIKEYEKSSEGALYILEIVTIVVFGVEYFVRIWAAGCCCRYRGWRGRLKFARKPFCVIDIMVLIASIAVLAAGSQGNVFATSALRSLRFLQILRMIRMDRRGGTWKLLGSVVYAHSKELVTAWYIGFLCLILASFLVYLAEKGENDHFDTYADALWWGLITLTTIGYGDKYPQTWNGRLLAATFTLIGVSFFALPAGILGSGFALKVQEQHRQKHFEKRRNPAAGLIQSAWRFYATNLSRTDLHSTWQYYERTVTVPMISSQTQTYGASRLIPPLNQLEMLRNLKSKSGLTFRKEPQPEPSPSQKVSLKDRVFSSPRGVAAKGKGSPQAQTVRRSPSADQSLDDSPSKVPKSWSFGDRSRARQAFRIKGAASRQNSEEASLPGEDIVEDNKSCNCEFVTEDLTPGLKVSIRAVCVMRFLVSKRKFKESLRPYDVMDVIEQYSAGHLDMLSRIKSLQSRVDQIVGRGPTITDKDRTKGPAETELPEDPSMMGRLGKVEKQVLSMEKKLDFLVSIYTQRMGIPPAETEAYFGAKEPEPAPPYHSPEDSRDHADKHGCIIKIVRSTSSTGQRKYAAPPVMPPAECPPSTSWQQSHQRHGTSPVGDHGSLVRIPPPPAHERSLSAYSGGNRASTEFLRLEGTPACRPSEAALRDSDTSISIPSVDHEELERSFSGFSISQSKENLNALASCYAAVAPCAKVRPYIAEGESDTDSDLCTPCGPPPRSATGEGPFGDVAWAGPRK
Sequence of Potassium voltage-gated channel subfamily KQT member 1 (Homo sapiens) (P51787 whole entry, looked up): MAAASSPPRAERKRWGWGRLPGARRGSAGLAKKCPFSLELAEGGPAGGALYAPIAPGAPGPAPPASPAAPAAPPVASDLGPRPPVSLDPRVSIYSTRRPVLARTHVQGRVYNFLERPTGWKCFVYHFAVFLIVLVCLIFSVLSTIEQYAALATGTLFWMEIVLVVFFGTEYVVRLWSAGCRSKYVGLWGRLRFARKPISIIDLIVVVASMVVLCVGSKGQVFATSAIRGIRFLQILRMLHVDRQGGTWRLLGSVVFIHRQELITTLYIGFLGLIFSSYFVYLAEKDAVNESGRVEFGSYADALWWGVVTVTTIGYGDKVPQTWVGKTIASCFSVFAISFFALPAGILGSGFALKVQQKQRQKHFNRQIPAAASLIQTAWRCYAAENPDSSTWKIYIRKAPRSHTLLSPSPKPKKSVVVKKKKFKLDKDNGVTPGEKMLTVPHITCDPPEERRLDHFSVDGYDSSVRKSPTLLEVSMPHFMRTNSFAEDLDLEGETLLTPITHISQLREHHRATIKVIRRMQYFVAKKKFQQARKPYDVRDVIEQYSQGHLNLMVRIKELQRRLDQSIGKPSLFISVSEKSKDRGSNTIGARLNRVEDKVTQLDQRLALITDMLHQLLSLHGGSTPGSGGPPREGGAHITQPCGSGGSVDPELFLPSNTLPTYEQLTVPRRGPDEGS

Turning to `COc1ccc(C(=O)N2CCC(N3CCN(c4ccccc4)CC3)CC2)cc1`, the outcome in experiment [1], in experiment [2], in experiment [3] and in experiment [4] was inactive.

Take `O=C(CNC(=O)c1sc2ccccc2c1Cl)OCc1ccccc1`: the outcome in experiment [1], in experiment [2], in experiment [3] and in experiment [4] was inactive.

Regarding `CCCCOc1ccc(C(=O)Oc2ccc(C)nc2)cc1`, the result in experiment [1], in experiment [2], in experiment [3] and in experiment [4] was inactive.

With `O=C(COC(=O)C1CCC(=O)N1)Nc1ccc(Oc2ccccc2)cc1` (centres undefined), the outcome in experiment [1], in experiment [2], in experiment [3] and in experiment [4] was inactive.

Take `COc1ccc2c(c1)c(=O)c(C(=O)O)c(-c1ccc3c(c1)OCO3)n2C`: the result in experiment [1], in experiment [2], in experiment [3] and in experiment [4] was inactive.

In the case of `COc1ccc([N+](=O)[O-])cc1NC(=O)c1cccnc1`, the outcome in experiment [1], in experiment [2], in experiment [3] and in experiment [4] was inactive.

`S=c1[nH]cnc2sc(-c3ccccc3)cc12`: in experiment [1], the activation is 520% (active). The potentiation in experiment [2] was 274% (active); in experiment [3], 586% (active). Also, the outcome in experiment [4] was inactive.

For the compound `Oc1c(Br)cc(Br)cc1C=Nc1ccc2c(c1)OCO2`, in experiment [1], the activation is 172% (active). Further, the outcome in experiment [2], in experiment [3] and in experiment [4] was inactive.

In the case of `COc1cccc(C=O)c1OCCCOc1cccc2cccnc12`, the outcome in experiment [1], in experiment [2], in experiment [3] and in experiment [4] was inactive.

For `O=C(NC(=S)N1CCN(c2c(Cl)cccc2[N+](=O)[O-])CC1)c1cccs1`, in experiment [1], the activation is 236% (active). Besides, the potentiation in experiment [2] was 156% (active); in experiment [3], 375% (active). Moreover, in experiment [4], the outcome was inactive.

In the case of `CCOC(=O)C1(CC2CCCCO2)CCN(Cc2cc3ccccc3[nH]2)CC1` (centres undefined), the outcome in experiment [1], in experiment [2], in experiment [3] and in experiment [4] was inactive.

Regarding `C=C(C)CNC(=O)c1ccc(OC2CCN(C(=O)COC)CC2)cc1`, the result in experiment [1], in experiment [2], in experiment [3] and in experiment [4] was inactive.

For `C#CC1(NC(=O)NCCCC)CCCCC1`, the result in experiment [1], in experiment [2], in experiment [3] and in experiment [4] was inactive.

With `Cc1cccc(C)c1NC(=S)NC(=O)c1ccc(Br)o1`, the activation in experiment [1] was 394% (active). In addition, the results for the potentiation in experiment [2] and in experiment [3] were 122% (active) and 412% (active), respectively. For the same compound, the outcome in experiment [4] was inactive.

Take `CCC1(c2ccc(Cl)cc2)NC(=S)N(c2ccccc2)N1` (centres undefined): the activation in experiment [1] was 405% (active). Also, the potentiation was 150% (active) in experiment [2] and 375% (active) in experiment [3]. Besides, the result in experiment [4] was inactive.

As for `CON/C=N/C(=S)Nc1ncc(C(F)(F)F)cc1Cl`, the activation in experiment [1] is 283% (active). For the same compound, the potentiation in experiment [2] was 87.5% (active); in experiment [3], 337% (active). For the same compound, the result in experiment [4] was inactive.

For the compound `Cc1cc(C)c(NC(=O)CN2C(=O)NC3(CCCc4ccccc43)C2=O)c(Cl)c1` (centres undefined), the outcome in experiment [1], in experiment [2], in experiment [3] and in experiment [4] was inactive.

`O=C(NC(=S)N1CCc2ccccc21)c1ccc(Br)o1`: in experiment [1], the activation was 400% (active). The potentiation in experiment [2] is 124% (active); in experiment [3], 440% (active). In addition, the outcome in experiment [4] was inactive.

Turning to `Cc1nc(SC(C)C(=O)c2c(N)n(C)c(=O)n(C)c2=O)c2c(C)c(C)sc2n1` (centres undefined), the activation in experiment [1] was 199% (active). In addition, the potentiation is 86% (active) in experiment [2] and 256% (active) in experiment [3]. Further, in experiment [4], the outcome was inactive.

`Cc1ccc(OCC(=O)NCCCNC(=O)c2ccncc2)cc1C`: the result in experiment [1], in experiment [2], in experiment [3] and in experiment [4] was inactive.

As for `COc1ccc2c(CCNC(=O)CN3C(=O)c4ccccc4C3=O)c[nH]c2c1`, the outcome in experiment [1], in experiment [2], in experiment [3] and in experiment [4] was inactive.

As for `COc1ccccc1C(=O)NNC(=O)C(=O)Nc1cccc(Cl)c1C`, in experiment [1], the activation is 612% (active). The results for the potentiation in experiment [2] and in experiment [3] were 206% (active) and 580% (active), respectively. In experiment [4], the result was inactive.

Take `CCCN1C(=O)/C(=C/c2ccc(C)s2)NC1=S`: in experiment [1], the activation is 395% (active). Besides, the potentiation was 194% (active) in experiment [2] and 412% (active) in experiment [3]. In addition, the outcome in experiment [4] was inactive.

For `CC(/C=C1\SC(=S)N(NS(=O)(=O)c2ccccc2)C1=O)=C\c1ccccc1`, in experiment [1], the activation is 304% (active). Further, the results for the potentiation in experiment [2] and in experiment [3] were 157% (active) and 318% (active), respectively. In addition, the result in experiment [4] was inactive.

With `Oc1c(Br)cc(Br)cc1C=Nc1cccc2ncccc12`, the activation in experiment [1] was 166% (active). For the same compound, the outcome in experiment [2], in experiment [3] and in experiment [4] was inactive.

Consider `COc1ccc(C2C(C(=O)c3ccccc3)=C(C)Nc3nc4ccccc4n32)cc1OC` (centres undefined), for which the outcome in experiment [1], in experiment [2], in experiment [3] and in experiment [4] was inactive.

On to `O=C(C1CCCCC1)N(CCN1CCCC1)c1nc2ccccc2s1`, for which the result in experiment [1], in experiment [2], in experiment [3] and in experiment [4] was inactive.

As for `Cc1cc(C)n(CCNS(=O)(=O)c2ccccc2)n1`, the result in experiment [1], in experiment [2], in experiment [3] and in experiment [4] was inactive.

On to `CC1=NN(C(N)=S)C(=O)C1N=Nc1cccc(Cl)c1C` (centres undefined), for which the activation in experiment [1] is 1010% (active). Besides, the figures for the potentiation in experiment [2] and in experiment [3] were 665% (active) and 1230% (active), respectively. Also, the result in experiment [4] was inactive.

For `COc1ccccc1C(=O)NNC(=O)C(=O)Nc1ccc(C)c(Cl)c1`, the activation in experiment [1] is 552% (active). The potentiation in experiment [2] was 235% (active); in experiment [3], 512% (active). The result in experiment [4] was inactive.

On to `CC(C)[N+]1(C)[C@@H]2CC[C@H]1CC(OC(=O)C(CO)c1ccccc1)C2` (some centres undefined), for which the result in experiment [1], in experiment [2], in experiment [3] and in experiment [4] was inactive.
